PHOSPHO1 inh = PubChem AID 1565; recombinant PHOSPHO1, absorbance phosphatase assay; 1.1% of 290,000 active; inhibition, % at 13.3 µM; in the data active = inhibition above about 60%
RGS4 act = RGS4 potentiators or activators, primary screen, cell-based, HEK293 M3R inducible RGS4, calcium flux. carbachol calcium flux Fluo4; stronger effect = lower value. B-score at 10 µM. 0.92% of 310,000 active. AID 463111, 2010;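 active = B-score of the integrated calcium signal more than 4 SD below the library mean, with starting fluorescence not abnormally high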;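 note: negative B-score means reduced calcium response which marks RGS4 activation or potentiation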
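Detection: kinetic calcium fluorescence imaging with Fluo4-AM dye, 2 µM / Material: HEK293 cells with stable M3R and inducible RGS4 / Schedule: recording 10 s baseline at 1 Hz, 100 s post-agonist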
RGS4 block = RGS4 inhibitors, primary screen, cell-based, HEK293 M3R inducible RGS4, calcium flux; Regulator of G-protein signaling 4 (Homo sapiens), P49798; Fluo-4 calcium flux; stronger effect = higher value; triggered by carbachol at its EC20; B-score at 10 µM; 0.45% of 310,000 active; AID 463165, 2010;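 active = B-score, a plate-corrected calcium signal, over three deviations above library mean, with baseline fluorescence within five deviations of library mean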;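 note: RGS4 expression induced by doxycycline in cells with stable M3 receptor; B-score is computed from the integrated fluorescence ratio over baseline after carbachol; higher B-score means a larger calcium signal and so more RGS4 inhibition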
Target sequence (P49798 whole entry, looked up): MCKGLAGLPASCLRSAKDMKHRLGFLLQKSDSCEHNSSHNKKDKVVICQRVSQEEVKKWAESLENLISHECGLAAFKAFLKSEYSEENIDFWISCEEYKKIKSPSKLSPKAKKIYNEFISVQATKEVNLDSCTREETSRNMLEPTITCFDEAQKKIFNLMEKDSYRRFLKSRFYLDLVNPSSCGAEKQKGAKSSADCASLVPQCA
MrgX1 allo act = positive allosteric modulators of MrgX1, primary screen, HEK293 cells, Fluo-4 calcium flux; 0.63% of 310,000 active; AID 588675, 2011; Mas-related G-protein coupled receptor member X1 (Homo sapiens), Q96LB2; B-score at 10 µM; FDSS; stronger effect = higher value;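 active = plate-corrected calcium response at least 3 library SD above typical, normal starting fluorescence, not activating the receptor alone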;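 note: compound read alongside a low EC10 to EC30 dose of BAM8-22 agonist; peak minus trough fluorescence over baseline measured at the second addition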
Target sequence (Q96LB2 whole entry, looked up): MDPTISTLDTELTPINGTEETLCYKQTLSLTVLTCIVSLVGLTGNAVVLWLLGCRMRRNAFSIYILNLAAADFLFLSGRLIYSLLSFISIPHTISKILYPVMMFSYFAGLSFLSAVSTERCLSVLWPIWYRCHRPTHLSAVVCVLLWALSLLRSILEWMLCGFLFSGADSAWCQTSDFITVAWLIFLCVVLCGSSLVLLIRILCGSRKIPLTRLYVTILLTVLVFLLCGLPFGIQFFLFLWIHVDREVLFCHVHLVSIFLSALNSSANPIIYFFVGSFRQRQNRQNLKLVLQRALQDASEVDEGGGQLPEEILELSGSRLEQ
MrgX1 antagonist = antagonists of human MrgX1 receptor, primary screen, HEK293 cells, Fluo-4 calcium flux; BAM8-22 antagonism; stronger effect = lower value; B-score at 10 µM; 1.3% of 310,000 active; AID 588676, 2011;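 active = calcium-response B-score plate-corrected more than 3 library SD below zero, starting fluorescence within 5 deviations, no agonist response on first addition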;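 note: peak minus trough fluorescence over baseline after final BAM8-22 challenge near maximal dose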
MrgX1 ag = agonists of human MrgX1 receptor, primary screen, HEK293 cells, Fluo-4 calcium flux; AID 588627, 2011; 0.44% of 310,000 active; Mas-related G-protein coupled receptor member X1 (Homo sapiens), Q96LB2; B-score at 10 µM; Fluo-4 calcium fluorescence, agonist mode; stronger effect = higher value;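 active = calcium response B-score plate-corrected fluorescence ratio at least 3 library SD, with starting fluorescence B-score inside 5 SD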
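Test system: Stable human MrgX1 HEK293 cell line | Schedule: Overnight plating before 1 h dye loading | Read-out basis: Baseline-normalised fluorescence change ratio, B-scored | Detection: Kinetic calcium dye fluorescence, Fluo-4 NW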
RGS4 activ val = reduced carbachol calcium response, RGS4-induced M3R cells, confirmation, RGS4 activator project, cell-based, HEK293 M3R/RGS4 inducible, calcium flux, duplicate; shares compounds with RGS4 act; carbachol calcium flux Fluo4; inhibition, % at 10 µM; 89% of 1,100 active; AID 602282, 2012;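 active = inhibition above 3 SD of the buffer control wells, cut at about 41% in these data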;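 note: signal is the integrated peak-minus-minimum Fluo4 fluorescence over baseline ratio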
M3R Ca counter = counter-screen for RGS4 activators: effect in non-induced cells | shares compounds with RGS4 act | HEK293 M3R non-induced RGS4, Fluo4 calcium flux; after carbachol challenge at its EC90 | inhibition, % at 10 µM | 82% of 1,100 active | AID 602283;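 active = inhibition exceeding 3 SD of buffer-only control wells, cut at about 26% in these data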;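 note: percent drop in integrated peak-minus-baseline over baseline Fluo4 ratio after carbachol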
MrgX1 ant reconf = MrgX1 receptor antagonists, duplicate retest, confirmation, HEK293 cells, Fluo-4 calcium flux; shares compounds with MrgX1 antagonist; AID 602420, 2012; remaining BAM8-22 calcium response % of control (stronger effect = lower value), % at 10 µM; 19% of 2,300 active; BAM8-22 calcium flux; stronger effect = lower value;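 active = remaining agonist calcium response no higher than 100% minus 3 SD of agonist-only control wells, with starting fluorescence near control levels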;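 note: agonist BAM8-22 given at a near maximal EC90 to ECmax level; peak minus minimum fluorescence divided by baseline after agonist addition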
HEK293 Ca flux = nonspecific calcium signal in parental HEK293, confirmation, counter-screen for MrgX1 antagonist project, parental HEK293 cells, Fluo-4 calcium flux | 2% of 4,000 active | Fluo-4 calcium fluorescence, FDSS | AID 624111, 2012 | fluorescence ratio F(max-min)/F0 at 10 µM | shares compounds with MrgX1 antagonist;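 active = duplicate-averaged calcium fluorescence ratio at least three times the standard deviation of buffer wells, a nonspecific response in parental cells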
HEK293 Ca counter = calcium response in parental HEK293 cells, primary screen, counter-screen for MrgX1 allosteric activator project, cell-based, Fluo-4 calcium flux, duplicate | 0.4% of 4,000 active | shares compounds with MrgX1 antagonist | Fluo-4 fluorescence ratio; stronger effect = higher value | fluorescence ratio F(max-min)/F0 at 10 µM;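 active = calcium fluorescence ratio, averaged over duplicates, at least 3 SD of the buffer-well ratio, meaning a nonspecific response in receptor-free cells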;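 note: untransfected parental HEK293 lacking MrgX1 used as counterscreen for MrgX1 allosteric activators; fluorescence change taken during the second addition on a kinetic imager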
HEK293 Ca cntr2 = calcium response in parental HEK293 cells, primary screen, counter-screen for MrgX1 agonist project, cell-based, Fluo-4 calcium flux, duplicate, agonist mode. fluorescence ratio F(max-min)/F0 at 10 µM. 8.7% of 4,000 active. shares compounds with MrgX1 antagonist. Fluo-4 calcium fluorescence (FDSS); stronger effect = higher value. AID 624115, 2012;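 active = calcium fluorescence ratio at least three times the spread of buffer wells, meaning a non-specific response in parental cells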
Numbers without * were called inactive; i = inactive; . = no result shown. Compounds with a hit are over-represented: about 4.5% of the library has one in this group of screens.

SMILES	PHOSPHO1 inh	RGS4 act	RGS4 block	MrgX1 allo act	MrgX1 antagonist	MrgX1 ag	RGS4 activ val	M3R Ca counter	others
O=[N+]([O-])c1cc2oc3c(c2c(C=NCc2ccccc2)c1O)CCCC3	-2.5	i	i	i	i	i	.	.
COc1cccc(NC(=O)c2ccccc2-c2ccccc2)c1	5.8	i	i	i	i	i	.	.
Cc1ccc(S(=O)(=O)C(CCC(=O)N2CCOCC2)S(=O)(=O)c2ccc(C)cc2)cc1	-33.3	i	i	i	i	i	.	.
O=C(COC(=O)C1(c2ccc(F)cc2)CCCC1)NCc1ccco1	4.0	i	i	i	i	i	.	.
C=CCc1cc2c(oc(=O)c3ccccc32)c(C)c1O	31.2	-8.98*	i	i	i	i	49.0*	83.8*
CCOC(=O)Cc1csc(NC(=O)c2sc3nc4c(C)cc(C)cc4cc3c2N)n1	45.1	-8.6*	i	i	-9.24*	i	83.5*	63.3*	MrgX1 ant reconf=i;HEK293 Ca flux=i;HEK293 Ca counter=i;HEK293 Ca cntr2=i
O=C(CCc1nnc(C2CCCCC2)o1)N1CCN(C2CCCCC2)CC1	40.7	i	i	i	i	i	.	.
S=C(NCC1CCCCC1)Nc1ccc(Oc2ccccc2)cc1	3.2	-7.61*	i	i	i	i	93.0*	59.8*
CCCCN1CC(=O)N2[C@H](c3ccc(OC)cc3)[C@@H]3C(=O)N(CC)C(=O)[C@@H]3[C@]2(C)C1=O	15.2	i	i	i	i	i	.	.
Cc1ccc(-n2c(C)cc(C(=O)CSc3nnnn3C)c2C)cc1	17.6	i	i	i	i	i	.	.
CN1CCN(C(=O)N2c3ccccc3C=Cc3ccccc32)CC1	20.1	-9.71*	i	i	i	i	94.0*	69.3*
CC(=O)Nc1c2c3c(cccc3n(C)c1=O)C(=O)c1ccccc1-2	24.2	-8.62*	i	i	i	i	53.0*	0.0
CCOc1ccc(C(=O)n2cc(C(=O)OC)c3ccccc32)cc1	22.0	-8.55*	i	i	i	i	69.0*	83.8*
CC(C)(C)C(O)(CC#CCN1CCCC1)c1ccccc1 (stereo not drawn)	28.8	-9.41*	i	i	i	i	76.5*	31.3*
CCCSc1ccc(C(=O)Nc2ccc(F)cc2F)cn1	47.1	i	i	i	i	i	.	.
CCN1CCN(CCCNC(=O)c2ccc3c(Cl)c4c(nc3c2)CCCC4)CC1	34.4	-8.56*	i	i	i	i	81.5*	49.8*
CCN1CCCC1CNCc1ccccc1OCc1ccc(F)cc1 (stereo not drawn)	7.4	-7.62*	i	i	i	i	46.0*	0.0
O=C(CN(C(=O)c1csnn1)c1ccccc1)NCCc1ccccc1	27.0	i	i	i	i	i	.	.
CCN(CC)CCC#CC(O)(c1ccccc1)C1CCCCC1 (stereo not drawn)	5.8	-8.57*	i	i	i	i	91.0*	93.3*
CC1CCCC(NC(=O)CCS(=O)(=O)c2cc3c(cc2Cl)NC(=O)CO3)C1C (stereo not drawn)	30.2	i	i	i	i	i	.	.
O=[N+]([O-])c1cc(Cc2ccccc2)cc(C=Nc2ccc(N3CCOCC3)cc2)c1O	0.1	i	i	i	i	i	.	.
COc1ccccc1-n1cnnc1SCc1csc(-c2ccccc2)n1	4.4	.	.	i	i	i	.	.
Cc1ccccc1CC(=O)N1CCCC(CNC(=O)c2ccc(F)cc2)C1 (stereo not drawn)	33.2	i	i	i	i	i	.	.
CCOC(=O)c1nc(C)sc1-c1ccnn1S(=O)(=O)c1cccc(Cl)c1	53.3	i	i	i	i	i	.	.
COC(=O)C(NC(=O)COc1ccccc1)(Nc1nc2c(s1)CCCC2)C(F)(F)F (stereo not drawn)	-15.0	-12*	i	i	i	i	80.5*	32.8*
SMILES	PHOSPHO1 inh	RGS4 act	RGS4 block	MrgX1 allo act	MrgX1 antagonist	MrgX1 ag	RGS4 activ val	M3R Ca counter	others
Cc1ccc(CNC(=O)c2ccc(C#CC(C)(C)O)s2)cc1	-3.2	i	i	i	i	i	.	.
CC(C)CC1CCCCC1OC(=O)CN1CCCCC1 (stereo not drawn)	-14.5	-8.48*	i	i	i	i	85.5*	37.3*
O=C(c1ccc(OC2CCN(CCc3ccccc3)CC2)cc1)N1CCCCC1CCCO (stereo not drawn)	37.7	i	i	i	i	i	.	.
CCOC(=O)c1c2c3c(cccc3n(C)c1=O)C(=O)c1ccccc1-2	3.1	i	i	i	i	i	.	.
CC(C)C(O)(C#CCN1CCCCCC1)c1ccccc1 (stereo not drawn)	28.3	-11*	i	i	i	i	94.0*	87.3*
O=C(CN1CCCC1)N1c2ccccc2C=Cc2ccccc21	49.9	-10.3*	i	i	i	i	82.0*	40.8*
CCOC(=O)C1(CCOc2ccccc2)CCN(Cc2ccc(C)o2)CC1	51.8	i	i	i	i	i	.	.
